Our source for the Activity and logP values is ChEMBL document CHEMBL1781919, “Synthesis and anticonvulsant properties of 1-(amino-N-arylmethanethio)-3-(1-substituted benzyl-2, 3-dioxoindolin-5-yl) urea derivatives” (Eur J Med Chem, 2011).

Data set [1] deals with Mus musculus. Description: Neurotoxicity in mouse assessed as minimum motor impairment at 30 mg/kg, ip after 0.5 hrs by rotarod test. In kind it is toxicity, organism-based. On the set-up: dose 30 mg/kg, route intraperitoneal. The conditions noted are these: in vivo. The gist of the method:
(§1)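 Rotorod test for minimal motor impairment in mice given 30, 100 or 300 mg/kg i.p. at 0.01 mL/g, using sets of one, three and one animals, at 0.5 h and 4.0 h. Animals are observed at each dose and time. Score is N/F, the number showing toxicity over the number tested.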
A general note: Falling from the rotarod earlier than controls is read as motor impairment.

Data set [2] concerns Mus musculus. Nature of the data set: Anticonvulsant activity in mouse assessed as protection against maximal electroshock-induced seizures at 300 mg/kg, ip after 0.5 hrs. Type of data set: functional, organism-based. The arrangement: dose 300 mg/kg. The gist of the method: (§2)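 Mouse Test 1: i.p. dosing at 0.01 mL/g. Sets of one, three and one animals receive 30, 100 and 300 mg/kg respectively, each tested at 0.5 h and 4.0 h. Score is N/F, the number of animals protected over the number tested. Screening performed by NINDS following the ADD program protocol.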
On the technique in general: Protection in the maximal electroshock model is a classic sign of anticonvulsant action.

In data set [3] the test system is Mus musculus. Nature of the data set: Anticonvulsant activity in mouse assessed as protection against subcutaneous pentylenetetrazole-induced seizures at 300 mg/kg, ip after 4 hrs. In kind it is functional, organism-based. On the set-up: dose 300 mg/kg.
Data set [4] relates to Mus musculus. Description: Neurotoxicity in mouse assessed as minimum motor impairment at 100 mg/kg, ip after 0.5 hrs by rotarod test. On the set-up: dose 100 mg/kg, route intraperitoneal. Type of data set: toxicity, organism-based. The conditions noted are these: in vivo. The method in brief: as §1
In data set [5] the test system is Mus musculus. Description: Neurotoxicity in mouse assessed as minimum motor impairment at 30 mg/kg, ip after 4 hrs by rotarod test. In kind it is toxicity, organism-based. The arrangement: dose 30 mg/kg, route intraperitoneal. The conditions noted are these: in vivo. The method in brief: as §1
Data set [6] has as its system Mus musculus. Description: Anticonvulsant activity in mouse assessed as protection against maximal electroshock-induced seizures at 30 mg/kg, ip after 0.5 hrs. In kind it is functional, organism-based. The arrangement: dose 30 mg/kg. The method in brief:
as §2

In data set [7] the test system is Mus musculus. Nature of the data set: Neurotoxicity in mouse assessed as minimum motor impairment at 100 mg/kg, ip after 4 hrs by rotarod test. Type of data set: toxicity, organism-based. On the set-up: dose 100 mg/kg, route intraperitoneal. The conditions noted are these: in vivo. The method in brief: as §1
In data set [8] the test system is Mus musculus. Nature of the data set: Anticonvulsant activity in mouse assessed as protection against maximal electroshock-induced seizures at 300 mg/kg, ip after 4 hrs. In kind it is functional, organism-based. On the set-up: dose 300 mg/kg. The method in brief:
as §2

Data set [9] is described as follows: Octanol-phosphate buffer partition coefficient, log P of the compound. In kind it is physicochemical. The gist of the method:
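Octanol and phosphate buffer partition run at room temperature (29 °C). After separation, the phases are membrane-filtered and drug in the aqueous phase is measured by UV. PC = (Ct − Ca)/Ca, where Ct is total drug concentration and Ca is aqueous-phase concentration.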

Data set [10] relates to Mus musculus. Description: Anticonvulsant activity in mouse assessed as protection against subcutaneous pentylenetetrazole-induced seizures at 100 mg/kg, ip after 0.5 hrs. Type of data set: functional, organism-based. The arrangement: dose 100 mg/kg.
Data set [11] has as its system Mus musculus. Description: Anticonvulsant activity in mouse assessed as protection against maximal electroshock-induced seizures at 100 mg/kg, ip after 0.5 hrs. Type of data set: functional, organism-based. On the set-up: dose 100 mg/kg. The gist of the method:
as §2

The subject of data set [12] is Mus musculus. Description: Anticonvulsant activity in mouse assessed as protection against subcutaneous pentylenetetrazole-induced seizures at 30 mg/kg, ip after 0.5 hrs. In kind it is functional, organism-based. On the set-up: dose 30 mg/kg.
In data set [13] the test system is Mus musculus. Nature of the data set: Neurotoxicity in mouse assessed as minimum motor impairment at 300 mg/kg, ip after 4 hrs by rotarod test. The conditions noted are these: in vivo. Type of data set: toxicity, organism-based. The arrangement: dose 300 mg/kg, route intraperitoneal. The gist of the method:
as §1

Data set [14] relates to Mus musculus. Nature of the data set: Anticonvulsant activity in mouse assessed as protection against subcutaneous pentylenetetrazole-induced seizures at 100 mg/kg, ip after 4 hrs. In kind it is functional, organism-based. The arrangement: dose 100 mg/kg.
Data set [15] has as its system Mus musculus. Nature of the data set: Anticonvulsant activity in mouse assessed as protection against maximal electroshock-induced seizures at 100 mg/kg, ip after 4 hrs. In kind it is functional, organism-based. On the set-up: dose 100 mg/kg. The gist of the method: as §2
Data set [16] relates to Mus musculus. Description: Anticonvulsant activity in mouse assessed as protection against subcutaneous pentylenetetrazole-induced seizures at 30 mg/kg, ip after 4 hrs. In kind it is functional, organism-based. On the set-up: dose 30 mg/kg.
Data set [17] concerns Mus musculus. Description: Anticonvulsant activity in mouse assessed as protection against maximal electroshock-induced seizures at 30 mg/kg, ip after 4 hrs. Type of data set: functional, organism-based. On the set-up: dose 30 mg/kg. The method in brief:
as §2

For data set [18], the system named is Mus musculus. Nature of the data set: Neurotoxicity in mouse assessed as minimum motor impairment at 300 mg/kg, ip after 0.5 hrs by rotarod test. Type of data set: toxicity, organism-based. The arrangement: dose 300 mg/kg, route intraperitoneal. The conditions noted are these: in vivo. The method in brief:
as §1

Data set [19] deals with Mus musculus. Nature of the data set: Anticonvulsant activity in mouse assessed as protection against subcutaneous pentylenetetrazole-induced seizures at 300 mg/kg, ip after 0.5 hrs. In kind it is functional, organism-based. On the set-up: dose 300 mg/kg.

Active and inactive are the calls of the source. The calls are words filed in the database; no cut-off is given here.

Usually logP stands for the decadic logarithm of the partition coefficient of the neutral form, usually between octanol and water. In the case of `COc1ccccc1NC(=S)NC(=O)Nc1ccc2c(c1)C(=O)C(=O)N2Cc1ccccc1`, the Activity entry in the data set on Mus musculus [1], with Mus musculus [4], in the data set with Mus musculus [5], in the data set with Mus musculus [7], in the data set with Mus musculus [13] and in the data set with Mus musculus [18] was “Non-toxic” in each case. Besides, the outcome in the data set on Mus musculus [2] and in the data set with Mus musculus [8] was Active. For the same molecule, the outcome in the data set with Mus musculus [3], in the data set with Mus musculus [6], in the data set with Mus musculus [10], in the data set on Mus musculus [11], in the data set with Mus musculus [12] and in the data set on Mus musculus [14] was inactive. For the same molecule, the result in the data set on Mus musculus [15], in the data set on Mus musculus [16], in the data set on Mus musculus [17] and in the data set with Mus musculus [19] was inactive. In data set [9], this molecule returned a logP of 2.38.

For `Cc1ccc(NC(=S)NC(=O)Nc2ccc3c(c2)C(=O)C(=O)N3Cc2ccccc2Cl)cc1`, the Activity result in the data set with Mus musculus [1], with Mus musculus [4], in the data set on Mus musculus [5], in the data set on Mus musculus [7], in the data set with Mus musculus [13] and in the data set with Mus musculus [18] was “Non-toxic” throughout. Further, the result in the data set on Mus musculus [2], with Mus musculus [3], with Mus musculus [6], in the data set with Mus musculus [8], with Mus musculus [10] and in the data set on Mus musculus [11] was inactive. The result in the data set with Mus musculus [12], in the data set with Mus musculus [14], with Mus musculus [15], with Mus musculus [16], in the data set on Mus musculus [17] and in the data set on Mus musculus [19] was inactive. Further, the logP in data set [9] was found to be 3.73.

Regarding `O=C(NC(=S)Nc1ccccc1Cl)Nc1ccc2c(c1)C(=O)C(=O)N2Cc1ccccc1`, the Activity result in the data set with Mus musculus [1], in the data set on Mus musculus [4], in the data set with Mus musculus [5], in the data set with Mus musculus [7], in the data set on Mus musculus [13] and in the data set with Mus musculus [18] was “Non-toxic” throughout. Besides, the outcome in the data set with Mus musculus [2], with Mus musculus [3], in the data set with Mus musculus [6], in the data set on Mus musculus [8], in the data set with Mus musculus [10] and in the data set on Mus musculus [11] was inactive. In addition, the result in the data set with Mus musculus [12], with Mus musculus [14], with Mus musculus [15], in the data set on Mus musculus [16], in the data set with Mus musculus [17] and in the data set with Mus musculus [19] was inactive. The molecule also returned a logP in data set [9] of 3.01.

Turning to `O=C(NC(=S)Nc1ccccc1Cl)Nc1ccc2c(c1)C(=O)C(=O)N2Cc1ccccc1Cl`, the Activity entry in the data set with Mus musculus [1], with Mus musculus [4], in the data set on Mus musculus [5], in the data set with Mus musculus [7], with Mus musculus [13] and with Mus musculus [18] was “Non-toxic” each time. Besides, the outcome in the data set on Mus musculus [2], in the data set on Mus musculus [3], in the data set on Mus musculus [6], in the data set with Mus musculus [8], in the data set with Mus musculus [10] and with Mus musculus [11] was inactive. For the same molecule, the result in the data set on Mus musculus [12], in the data set on Mus musculus [14], with Mus musculus [15], with Mus musculus [16], with Mus musculus [17] and with Mus musculus [19] was inactive. The molecule further had a lipophilicity (logP) in data set [9] of 3.98.

With `Cc1cccc(NC(=S)NC(=O)Nc2ccc3c(c2)C(=O)C(=O)N3Cc2ccccc2)c1`, the Activity result in the data set on Mus musculus [1], in the data set on Mus musculus [4], with Mus musculus [5], with Mus musculus [7], with Mus musculus [13] and with Mus musculus [18] was “Non-toxic” in each case. For the same molecule, the result in the data set on Mus musculus [2], in the data set on Mus musculus [3], in the data set on Mus musculus [6], in the data set with Mus musculus [8], in the data set on Mus musculus [10] and in the data set on Mus musculus [11] was inactive. In addition, the result in the data set on Mus musculus [12], with Mus musculus [14], with Mus musculus [15], in the data set with Mus musculus [16], in the data set on Mus musculus [17] and with Mus musculus [19] was inactive. In addition, the logP in data set [9] was determined as 2.92.

As to `Cc1ccccc1NC(=S)NC(=O)Nc1ccc2c(c1)C(=O)C(=O)N2Cc1ccccc1Cl`, the Activity result with Mus musculus [1], with Mus musculus [4], in the data set with Mus musculus [5], in the data set on Mus musculus [7], with Mus musculus [13] and with Mus musculus [18] was “Non-toxic” throughout. Further, the outcome with Mus musculus [2], in the data set on Mus musculus [6], in the data set with Mus musculus [10], in the data set on Mus musculus [11], in the data set with Mus musculus [12] and in the data set on Mus musculus [14] was inactive. Besides, the outcome with Mus musculus [15], in the data set on Mus musculus [16], in the data set with Mus musculus [17] and in the data set with Mus musculus [19] was inactive. Besides, the outcome in the data set with Mus musculus [3] and with Mus musculus [8] was Active. Besides, the logP in data set [9] worked out at 3.7.

On to `COc1cccc(NC(=S)NC(=O)Nc2ccc3c(c2)C(=O)C(=O)N3Cc2ccccc2Cl)c1`, for which the Activity entry in the data set with Mus musculus [1], in the data set with Mus musculus [4], in the data set on Mus musculus [5], with Mus musculus [7], in the data set on Mus musculus [13] and in the data set with Mus musculus [18] was “Non-toxic” in each case. For the same molecule, the result with Mus musculus [2], with Mus musculus [3], in the data set with Mus musculus [6], with Mus musculus [8], in the data set with Mus musculus [10] and with Mus musculus [11] was inactive. Besides, the outcome in the data set on Mus musculus [12], with Mus musculus [14], in the data set on Mus musculus [15], in the data set on Mus musculus [16], in the data set on Mus musculus [17] and with Mus musculus [19] was inactive. Further, the logP in data set [9] was found to be 3.19.
